T cruzi HTS – intracellular Trypanosoma cruzi inhibition | intracellular Trypanosoma cruzi in host cells, plate reader | activity score (inhibition), % at 5.01 µM | 22,000 tested, 4.9% active; in the data active = activity score above about 55%;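 note: parasites and compound incubated about four days before reading; 0% = median of neutral control wells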
INS-1E rescue – INS-1E beta cell protection from cytokine death; protection from cytokine-induced ATP loss, % at 10 µM; 20,000 tested, 0.1% active; INS-1E cytokine-induced death, ATP luminescence, 48 h; normalised: neutral wells 0, positive control 100;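 active = mean replicate protection from cytokine-induced ATP loss at least 50% and at least 75% of replicates each reaching 50%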
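Assay system: INS-1E rat insulinoma cells. Amount: 8000 cells per well. Medium: phenol-red-free RPMI with 5% fetal bovine serum. Reagent: IL-1β, TNF-α and IFN-γ cytokine mix. Doses: one compound concentration, pin transfer. Schedule: 48 h co-treatment, 10 min post-lysis read. Detection: CellTiter-Glo luminescence measuring cellular ATP.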
A1 apoptosis 2 – compounds inhibiting A1, read as caspase activation; AID 2465; caspase activation, % (test concentration not listed); 24,000 tested, under 10 active; MEF A1-2A-BIM cells, caspase-Glo luminescence, 3 h; percent of clofoctol response, DMSO zero; in the data active = caspase activation above about 5.9%
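Material: A1-2A-BIM-expressing MEF cells. Buffer or medium: RPMI-1640 plus 10% FBS. Incubation: cells settled overnight, compound exposure 3 h at 37 °C, 5% CO2. Signal: Caspase-Glo 3/7 luminescence, 1 h at room temperature.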
An asterisk follows results filed as active. The full list was thinned out, with hits kept by preference.

How did COc1ccc(S(=O)(=O)Nc2ccc3c(c2)CC(=O)N([C@H](C)CO)C[C@H](C)[C@@H](CN(C)S(=O)(=O)c2cccs2)O3)cc1 do in these assays?
A1 apoptosis 2: 0.0

Results for C[C@@H]1CN([C@H](C)CO)C(=O)Cc2cc(NC(=O)Nc3ccc(C(F)(F)F)cc3)ccc2O[C@@H]1CN(C)S(=O)(=O)c1ccc(Cl)cc1 ?
T cruzi HTS: 58.4*; INS-1E rescue: 5.9; A1 apoptosis 2: 0.1

Results for O=C(CCCCCCC(=O)N/N=C/c1cccnc1)NO ?
A1 apoptosis 2: 0.2

How did Cc1ccc(S(=O)(=O)Nc2cccc3c2O[C@H](CN(C)S(=O)(=O)c2c(C)noc2C)[C@@H](C)CN([C@H](C)CO)C3=O)cc1 do in these assays?
T cruzi HTS: -4.1; INS-1E rescue: 0.9; A1 apoptosis 2: 0.7

How did O=C(CCCCCC(=O)N/N=C/c1ccc(Br)cc1)NO do in these assays?
A1 apoptosis 2: 0.3

What do the screens show for `COc1ccc(/C=N/NC(=O)CCCCCCC(=O)Nc2ccccc2O)cc1`?
T cruzi HTS: -11.1; INS-1E rescue: 9.5; A1 apoptosis 2: -0.2

How did C[C@@H]1CN([C@H](C)CO)C(=O)c2cc(NC(=O)C3CC3)ccc2O[C@H]1CN(C)Cc1ccc(-c2ccccc2)cc1 do in these assays?
A1 apoptosis 2: 1.4

What do the screens show for `O=C(NO)c1ccc(C(=O)N/N=C/c2cccc(Oc3ccccc3)c2)cc1`?
T cruzi HTS: 3.0; INS-1E rescue: 5.4; A1 apoptosis 2: -0.8

What do the screens show for `COC(=O)CCCCCCC(=O)N/N=C/c1ccc(O)c(F)c1`?
T cruzi HTS: -9.8; INS-1E rescue: -0.7

What do the screens show for `C[C@H](CO)N1C[C@H](C)[C@@H](CN(C)Cc2ccc(Cl)c(Cl)c2)Oc2c(NC(=O)Nc3ccc(C(F)(F)F)cc3)cccc2C1=O`?
T cruzi HTS: 81.7*; INS-1E rescue: -39.6; A1 apoptosis 2: -1.1

What do the screens show for `C[C@H]1CN([C@@H](C)CO)C(=O)Cc2cc(NC(=O)Nc3ccccc3)ccc2O[C@H]1CN(C)Cc1ccc(C(F)(F)F)cc1`?
T cruzi HTS: 66.9*; INS-1E rescue: -47.2

Results for C[C@H]1CN([C@@H](C)CO)C(=O)Cc2cc(NC(=O)Nc3cccc4ccccc34)ccc2O[C@@H]1CN(C)CC1CCCCC1 ?
T cruzi HTS: 75.7*; INS-1E rescue: -24.2; A1 apoptosis 2: -0.7

How did C[C@@H]1CN([C@@H](C)CO)C(=O)Cc2cc(NC(=O)Nc3ccc(F)cc3)ccc2O[C@H]1CN(C)Cc1ccc(Cl)c(Cl)c1 do in these assays?
A1 apoptosis 2: 1.3

Results for C[C@H](CO)N1C[C@H](C)[C@H](CN(C)C(=O)NC2CCCCC2)Oc2ncc(C#Cc3cccc(F)c3)cc2C1=O ?
T cruzi HTS: 63.4*

What do the screens show for `O=C(CCCCCCC(=O)N/N=C/C1=CCCCC1)NO`?
A1 apoptosis 2: -0.3

Results for C[C@@H]1CN([C@H](C)CO)C(=O)Cc2cc(NC(=O)C3CC3)ccc2O[C@H]1CN(C)Cc1ccc(-c2ccccc2)cc1 ?
T cruzi HTS: 15.5; INS-1E rescue: -4.7; A1 apoptosis 2: -0.5

Results for O=C(O)CCCCCCC(=O)N/N=C/c1cccc2ccccc12 ?
T cruzi HTS: -2.9; INS-1E rescue: 12.1

How did C[C@H](CO)N1C[C@H](C)[C@H](CN(C)C(=O)Nc2cccc3ccccc23)Oc2ncc(C#Cc3ccc(C(F)(F)F)cc3)cc2C1=O do in these assays?
T cruzi HTS: 85.5*; A1 apoptosis 2: -0.1

How did C[C@H](CO)N1C[C@H](C)[C@@H](CN(C)Cc2ccc(Cl)c(Cl)c2)Oc2c(NC(=O)c3ccc(-c4nccs4)cc3)cccc2C1=O do in these assays?
T cruzi HTS: 62.2*; INS-1E rescue: -31.7; A1 apoptosis 2: -0.9

What do the screens show for `COC(=O)CCCCCCC(=O)N/N=C/c1ccc(NC(=O)OC(C)(C)C)cc1`?
T cruzi HTS: -0.1; INS-1E rescue: 12.9

What do the screens show for `O=C(O)CCCCCCC(=O)N/N=C/c1cn(S(=O)(=O)c2ccccc2)c2ccccc12`?
T cruzi HTS: -5.4; INS-1E rescue: 6.8

What do the screens show for `C[C@H](CO)N1C[C@H](C)[C@H](CN(C)Cc2ccc(Oc3ccccc3)cc2)Oc2c(NC(=O)C3CC3)cccc2C1=O`?
T cruzi HTS: -20.3; INS-1E rescue: -16.0; A1 apoptosis 2: 1.5

What do the screens show for `C[C@H]1CN([C@@H](C)CO)C(=O)Cc2cc(NS(=O)(=O)c3cccs3)ccc2O[C@H]1CN(C)Cc1ccc(-c2ccccc2)cc1`?
T cruzi HTS: 57.2*; INS-1E rescue: -35.0

Bioassay records (PubChem BioAssay)
